Screening results: PubChem BioAssay, several laboratories
Compounds with a hit are over-represented: about 3.8% of the library has one in this group of screens.
OX1R antag-1 – OX1R (human) antagonism; AID 485270; O43613; 1.8% of 330,000 active; inhibition, % at 6.6 µM; OX1R-expressing cells, FRET antagonist read-out; in the data active means inhibition mostly above about 38%, no sharp cut-off; inactive means mostly below about 40%;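 further: 0% = agonist challenge alone and 100% = reference antagonist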
CHO parental Ca – signal in parental CHO cells, OX1R antagonist counter-screen; parental CHO-K1, ATP-induced calcium, Fluo-8 fluorescence; 0.63% of 330,000 active; AID 463079; inhibition, % at 5.6 µM;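 active means inhibition above that plate's mean sample inhibition plus 3 SD, cut at about 26% in these data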;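 further: 0% = ATP-challenged DMSO wells and 100% = DMSO wells without ATP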
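test system = CHO parental line | reagent = ATP stimulus | measured by = intracellular calcium via Fluo-8 no-wash fluorescent dye | control set = ATP and no-ATP DMSO wells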
OX1R antag-2 – human HCRTR1 antagonism. AID 434989. inhibition, % at 5 µM. O43613. CHO/OX1R cells, Fluo-8 calcium fluorescence, orexin A. 0.43% of 330,000 active;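 active means inhibition above its plate's threshold, mean inhibition of all tested compounds on the plate plus 3 SD, cut at about 37% in these data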;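 further: 0% = orexin A challenge wells and 100% = SB-334867-A antagonist wells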
MPTP block – blocks calcium-induced mitochondrial swelling. isolated mouse mitochondria, Ca2+ swelling absorbance, 30 min. inhibition, % at 10 µM. 1.4% of 360,000 active. AID 602449;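 active means inhibition of 50% or more, scaled per plate between neutral and stimulator controls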;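 further: 0% = DMSO wells given calcium and 100% = 1 mM EGTA wells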
GPR7 antag – antagonists of human GPR7 (neuropeptides B/W receptor 1); GPR7-expressing cells, fluorescence antagonist assay; P48145; inhibition, % at 4.4 µM; 1.1% of 290,000 active; AID 1861; in the data active means inhibition above about 16%, passing the limit was not always enough;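 further: cells stimulated with the agonist NPW; 0% = agonist with vehicle and 100% = vehicle without agonist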
Target sequence (P48145 whole entry, looked up): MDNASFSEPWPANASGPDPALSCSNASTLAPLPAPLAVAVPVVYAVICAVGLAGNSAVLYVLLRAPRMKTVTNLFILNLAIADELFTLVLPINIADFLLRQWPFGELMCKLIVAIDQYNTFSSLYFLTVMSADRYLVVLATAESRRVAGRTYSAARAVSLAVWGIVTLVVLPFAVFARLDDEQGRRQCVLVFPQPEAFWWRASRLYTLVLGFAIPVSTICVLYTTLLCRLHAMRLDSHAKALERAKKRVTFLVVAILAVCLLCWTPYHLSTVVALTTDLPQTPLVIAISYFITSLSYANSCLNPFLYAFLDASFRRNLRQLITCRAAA
MPTP counter – Rhodamine 123 counter-screen of mitochondrial pore hits; shares compounds with MPTP block; isolated mitochondria, membrane potential, Rhodamine 123 fluorescence; inhibition, % at 10 µM; 78% of 5,000 active; in the data active means inhibition above about 22%;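 further: 0% = DMSO vehicle and 100% = positive control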
* hit, by the source's call.

How did Cc1ccc(NC(=O)Nc2ccc3c(c2)CCC3)cc1 do in these assays?
OX1R antag-1: 24; CHO parental Ca: 22; OX1R antag-2: -20; MPTP block: 1; GPR7 antag: -6

Results for CCOc1cc(C2NC(=O)NC(C)=C2C(=O)OCC2CCCCC2)ccc1O (configuration not stated) ?
OX1R antag-1: 7; CHO parental Ca: -19; OX1R antag-2: -33; MPTP block: 2; GPR7 antag: -10

Results for COC(=O)c1sc(NC(=O)c2cc(-c3ccccc3)nc3ccccc23)c(C#N)c1C ?
OX1R antag-1: 72*; CHO parental Ca: -8; OX1R antag-2: 14; MPTP block: 66*; GPR7 antag: -1; MPTP counter: 70*

What do the screens show for `O=C(COC(=O)c1ccccc1F)NCc1ccc2c(c1)OCO2`?
OX1R antag-1: 11; CHO parental Ca: -10; OX1R antag-2: -11; MPTP block: -2

Results for Cc1cc(NC(=O)CCCn2cc([N+](=O)[O-])cn2)n(Cc2ccc(F)cc2)n1 ?
OX1R antag-1: 13; CHO parental Ca: -17; OX1R antag-2: -24; MPTP block: 0; GPR7 antag: 15

Results for COc1cccc(CCNc2ccc(N3C(=O)CC(C)C3=O)cc2[N+](=O)[O-])c1 (configuration not stated) ?
OX1R antag-1: 30; CHO parental Ca: -9; OX1R antag-2: -24; MPTP block: 6; GPR7 antag: 8

Results for CCCCNc1ccc2c(c1)C1CC2CCN1C(=O)OCc1ccccc1 (configuration not stated) ?
MPTP block: -2

Results for CCc1c(C)nc2ncnn2c1Nc1ccccc1C ?
MPTP block: 1; GPR7 antag: -9

Results for COc1ccc(NC(=O)c2cc(-c3sc(NC(=O)c4ccccc4)nc3C)n(Cc3ccccc3)n2)cc1 ?
MPTP block: -2

Results for CCOC(=O)c1sc(NC(=O)Nc2cccc(Cl)c2)cc1C ?
OX1R antag-1: 47*; CHO parental Ca: 34*; OX1R antag-2: 36; MPTP block: 79*; GPR7 antag: 6; MPTP counter: 49*

Results for CCCCCc1c2c(cc(O)c1C(=O)O)OC(=O)c1cc(C(=O)CCCC)c(OC)cc1O2 ?
OX1R antag-1: 14; CHO parental Ca: -7; OX1R antag-2: -3; MPTP block: 95*; MPTP counter: 57*

Results for CC(C)NC(=O)CSc1nnc(-c2ccc(F)cc2)c2ccccc12 ?
OX1R antag-1: 33; CHO parental Ca: -18; OX1R antag-2: -43; MPTP block: 0; GPR7 antag: -18

How did O=C(Nc1cccc(F)c1)Nc1ccc2c(c1)CCC2 do in these assays?
OX1R antag-1: 24; CHO parental Ca: 22; OX1R antag-2: -2; MPTP block: 67*; GPR7 antag: -4; MPTP counter: 92*

Results for CC1(C)Cc2c(sc(NC(=O)C(=O)N3CCCCC3)c2C(N)=O)CO1 ?
OX1R antag-1: 7; CHO parental Ca: -4; OX1R antag-2: -6; MPTP block: 1; GPR7 antag: -12

What do the screens show for `Oc1c(Cl)cc(Cl)cc1/C=N/NC(=S)NC1CC2C=CC1C2` (configuration not stated)?
OX1R antag-1: 12; CHO parental Ca: 20; OX1R antag-2: -7; MPTP block: 89*; GPR7 antag: -15; MPTP counter: 62*

Results for O=C(Nc1ccc(C(F)(F)F)cc1)N1CCN(c2ccnc3cc(Cl)ccc23)CC1 ?
OX1R antag-1: 7; CHO parental Ca: -24; OX1R antag-2: -2; MPTP block: 79*; GPR7 antag: -20; MPTP counter: 81*

What do the screens show for `CC(C)(C)c1cc(C(=O)NNc2cc(C(F)(F)F)ccc2Cl)n(Cc2ccccc2)n1`?
OX1R antag-1: 45*; CHO parental Ca: -7; OX1R antag-2: 4; MPTP block: 75*; GPR7 antag: -10; MPTP counter: 78*

Results for C=CC(COCc1ccccc1)N(Cc1ccc(OC)cc1)S(=O)(=O)c1ccccc1Br (configuration not stated) ?
OX1R antag-1: 39; CHO parental Ca: 18; OX1R antag-2: 2; MPTP block: 1

What do the screens show for `CC(C)(C)NC(=S)Nc1ccc(Br)cc1`?
OX1R antag-1: 11; CHO parental Ca: -4; OX1R antag-2: -3; MPTP block: 51*; GPR7 antag: 4; MPTP counter: 66*
